Consider 8 compounds from ChEMBL document CHEMBL3228015, “Azaprostanoic acid derivatives. Inhibitors of arachidonic acid induced platelet aggregation” (1979).

Active and inactive are the calls of the source. The rule behind the calls is not given here.

Assay [1] relates to Platelet. The experiment in a line: Inhibition of 500 uM arachidonate-induced platelet aggregation in human platelet-rich plasma at 10 uM by turbidometric method. The class given is functional. Summed up: (§1)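 Citrated human PRP from normal donors (no aspirin for 48 h), centrifuged at 164g to remove red cells, kept at 25 °C. Reagents added as 10 μL per 1 mL PRP. Inhibitor held at 10^-5 M while arachidonate concentration varied. Turbidometric (Born) aggregation at 37 °C over 3 min; % inhibition from a single blood sample, representative of several determinations.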

Assay [2] has as its system Platelet. Put plainly: Inhibition of 400 uM arachidonate-induced platelet aggregation in human platelet-rich plasma at 10 uM by turbidometric method. The class given is functional. Summed up: as §1
Assay [3] relates to Platelet. Put plainly: Inhibition of 300 uM arachidonate-induced platelet aggregation in human platelet-rich plasma at 10 uM by turbidometric method. The format is functional. Summed up: as §1
The test system of assay [4] is Platelet. The experiment in a line: Inhibition of ADP-induced primary platelet aggregation in aspirin-treated human platelet-rich plasma at 100 uM after 2 mins by turbidometric method. The class given is functional. Summed up:
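PRP from donors free of aspirin for 48 h, centrifuged at 164g and held at 25 °C, then incubated 15 min with aspirin (1 mg/mL). Test agent (100 μM) added 2 min before 10 μM ADP. Primary aggregation compared with aspirin alone, read turbidometrically (Born) at 37 °C over 3 min.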

For assay [5], the target named is T1, Cyclooxygenase (Bos taurus) (UniProt O62664+O62698). The experiment in a line: Inhibition of cyclooxygenase activity in bovine seminal vesicles assessed as arachodonic acid dependent formation of adenochrome from L-epinephrine at 100 uM. The format is protein assay. Summed up:
(§2)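 Prostaglandin synthetase from a crude freeze-dried beef seminal vesicle powder, 6.7 mg/mL per assay, solubilized with 0.05% Triton X-100. Activity measured as arachidonic acid dependent adrenochrome formation from L-epinephrine (Takeguchi–Sih method, minor modification). Highest test concentration 5×10^-4 M; indomethacin 2×10^-5 M as reference.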

Assay [6] deals with T1, Cyclooxygenase (Bos taurus). The experiment in a line: Inhibition of cyclooxygenase activity in bovine seminal vesicles assessed as arachodonic acid dependent formation of adenochrome from L-epinephrine at 500 uM. The format is protein assay. Summed up:
as §2

Assay [7] shares this target. Put plainly: Inhibition of cyclooxygenase activity in bovine seminal vesicles assessed as arachodonic acid dependent formation of adenochrome from L-epinephrine at concentration of one order of magnitude greater than that necessary for 100% inhibition of platelet aggregation. Summed up: as §2

As for `CCCCCNCC[C@@H]1CCC[C@@H]1CCCCCCC(=O)O`, the figures for the “inhibition (INH)” value in the assay with Platelet [1], in the assay on Platelet [2] and with Platelet [3] were 0%, 16% and 91%, respectively. Further, the inhibition result (in the assay with Platelet [4]; in assay [5]) was “inactive” in each case.
As to `CCCCCCCN[C@H]1CCC[C@H]1CCCCCCC(=O)O` (relative stereo), the “inhibition (INH)” value in the assay with Platelet [1] turned out to be 0%; in the assay with Platelet [2] it was 11%; in the assay with Platelet [3], 43%. For the same compound, the inhibition entry (in the assay on Platelet [4]; in assay [6]) was “inactive” throughout.
Consider `CCCCCCCCN[C@H]1CCC[C@@H]1CCCCCCC(=O)O` (relative stereo), for which the “inhibition (INH)” value with Platelet [1] is listed as 0%; in the assay with Platelet [2] it was 7%; in the assay with Platelet [3], 71%. For the same compound, the inhibition (commonly the share of the control response that was lost under treatment) in assay [6] came out at 30%.
With `CCCCCCCCN[C@H]1CCC[C@H]1CCCCCCC(=O)O` (relative stereo), the “inhibition (INH)” value was 0% with Platelet [1], 11% in the assay on Platelet [2] and 50% in the assay on Platelet [3]. The inhibition in assay [6] is 30%.
Regarding `CCCCCCN[C@H]1CCC[C@@H]1CCCCCCC(=O)O` (relative stereo), the “inhibition (INH)” value is listed as 0% with Platelet [1], 0% in the assay on Platelet [2] and 14% with Platelet [3]. Also, in assay [6], the inhibition result was “inactive”.
As to `O=C(O)CCCCCC[C@H]1CCC[C@@H]1NCc1ccccc1` (relative stereo), the “inhibition (INH)” value in the assay on Platelet [1], with Platelet [2] and with Platelet [3] was 0% in each case. Moreover, the inhibition entry (with Platelet [4]; in assay [6]) was “inactive” in each case.
With `CCCCCCCN[C@H]1CCC[C@@H]1CCCCCCC(=O)O` (relative stereo), the “inhibition (INH)” value with Platelet [1] is recorded as 19%; in the assay on Platelet [2] it was 66%; with Platelet [3], 100%. Also, the inhibition result (in the assay with Platelet [4]; in assay [6]) was “inactive” throughout. In addition, in assay [7], the inhibition was under 10%.
Consider `O=C(O)CCCCCC[C@@H]1CCC[C@@H]1NCc1ccccc1` (relative stereo), for which the inhibition entry with Platelet [4] is “inactive”.
